Experimental data from ChEMBL document CHEMBL1151419, “Antimicrobial effect of halocidin-derived peptide in a mouse model of Listeria infection” (Antimicrob Agents Chemother, 2007).
≈ marks a conversion by molar mass, not a printed value. Calls of active or inactive are those of the source. No cut-off for these calls is given here. Bridge positions count the residues as written; N and C are the ends. Peptide text beside a SMILES is read from it. I, II: the chains in the order shown.

Legend:
[1] = Toxicity against human erythrocytes in assay tube containing mixture of erythrocytes/Listeria monocytogenes cells at 40 ug/ml after 30 mins; format: cell-based; conditions: erythrocyte, 0.5 h
Procedure, shortened: (§1)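 Washed mid-log L. monocytogenes (final 1 x 10^5 CFU/ml) was mixed with human blood cells (final 5 x 10^8 cells/ml) and peptide (final 40 µg/ml) in PBS at 37°C. A peptide-free control was included. At 10, 20 and 30 min, aliquots were plated on TSA and colonies counted after overnight growth. Blood cells were counted by hemocytometer under light microscopy.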

[2] = tested on: Listeria monocytogenes; experiment: Antibacterial activity against Listeria monocytogenes ATCC 19111 in assay tube containing mixture of erythrocyte/Listeria monocytogenes cells assessed as logarithmic reduction in CFU after 30 mins; format: functional; procedure, shortened: as §1
[3] = tested on: Staphylococcus aureus; experiment: Antimicrobial activity against methicillin-resistant Staphylococcus aureus CCARM 3695 after 18 hrs by broth microdilution assay; format: functional; conditions: CCARM 3695, 18 h
Procedure, shortened: (§2)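 Broth microdilution (modified CLSI). Overnight stationary-phase Mueller-Hinton broth cultures diluted to 2 x 10^5 CFU/ml final. Peptide serially twofold diluted in 0.01% acetic acid (stock series 640 down to 10 µg/ml); 11 µl added to 100 µl of bacteria. After 18 h at 37°C, MIC taken as the lowest concentration preventing visible turbidity.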

[4] = tested on: Staphylococcus aureus; experiment: Antimicrobial activity against methicillin-resistant Staphylococcus aureus CCARM 3695 after 18 hrs by broth microdilution assay in presence of 150 mM NaCl; format: functional; conditions: CCARM 3695, 18 h
Procedure, shortened: (§3)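 Same broth microdilution, but the medium was Mueller-Hinton broth supplemented with 150 mM NaCl. Inoculum 2 x 10^5 CFU/ml final. Peptide twofold series in 0.01% acetic acid (stocks 640 to 10 µg/ml). After 18 h at 37°C, MIC read as the lowest concentration with no visible growth.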

[5] = tested on: Listeria monocytogenes; experiment: Antimicrobial activity against Listeria monocytogenes ATCC 19111 after 18 hrs by broth microdilution assay; format: functional; conditions: ATCC 19111, 18 h
Procedure, shortened: (§4)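 Bacteria were grown overnight to stationary phase in Mueller-Hinton broth at 37°C and diluted to 2 x 10^5 CFU/ml. Line 3 used MHB plus 150 mM NaCl. Peptide stock (640 µg/ml in 0.01% acetic acid) was twofold serially diluted to 10 µg/ml, and 11 µl was added per 100 µl of cells. Turbidity was read after 18 h at 37°C; MIC was the minimum concentration visibly inhibiting growth.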

[6] = tested on: Staphylococcus aureus; experiment: Antimicrobial activity against methicillin-resistant Staphylococcus aureus CCARM 3695 treated with supernatant containing 2 mg drug incubated for 10 mins with PBS centrifuged for 3 hrs by radial diffusion assay; format: functional, organism-based
Procedure, shortened: (§5)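 2 mg peptide incubated 10 min at 37°C in 2 ml PBS, either serum-free or with 50% heat-treated normal human serum. Spun 3 h at 295,000 x g, 4°C. Then 5 µl of supernatant tested by radial diffusion against mid-log MRSA (4 x 10^6 CFU/ml underlay, 3 h at 37°C, overlay, overnight); clear zones measured.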

[7] = tested on: Staphylococcus aureus; experiment: Antimicrobial activity against methicillin-resistant Staphylococcus aureus CCARM 3695 treated with supernatant containing 2 mg drug incubated for 10 mins with PBS containing 50 % normal human serum centrifuged for 3 hrs by radial diffusion assay; format: functional, organism-based; procedure, shortened: as §5
[8] = tested on: Enterococcus faecium; experiment: Antimicrobial activity against vancomycin-resistant Enterococcus faecium CCARM 5029 after 18 hrs by broth microdilution assay; format: functional; conditions: CCARM 5029, 18 h; procedure, shortened: as §2
[9] = tested on: Enterococcus faecium; experiment: Antimicrobial activity against vancomycin-resistant Enterococcus faecium CCARM 5029 after 18 hrs by broth microdilution assay in presence of 150 mM NaCl; format: functional; conditions: CCARM 5029, 18 h; procedure, shortened: as §3
[10] = tested on: Listeria monocytogenes; experiment: Antimicrobial activity against Listeria monocytogenes ATCC 19111 after 18 hrs by broth microdilution assay in presence of 150 mM NaCl; format: functional; conditions: ATCC 19111, 18 h; procedure, shortened: as §4
[11] = tested on: Staphylococcus aureus; experiment: Antimicrobial activity against methicillin-resistant Staphylococcus aureus CCARM 3695 treated with sample containing 200 ug/ml drug incubated with PBS containing 50% normal human serum for 10 mins measured after 3 hrs by radial diffusion assay; format: functional, organism-based
Procedure, shortened: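 Normal human serum from three donors, heat-treated 30 min at 56°C. Peptide at 25–200 µg/ml in PBS with 50% serum, held 10 min at 37°C; 5 µl placed in 3-mm wells. Underlay: 1% agarose, 9 mM phosphate, 1 mM citrate, 0.3 mg/ml TSB, pH 7.4, with 4 x 10^6 CFU/ml mid-log MRSA. After 3 h at 37°C, overlaid (1% agarose, 6% TSB), incubated overnight. Clear zones in units (1 mm = 10 units); triplicate means.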

Compound | Activity [1] | Activity [2] | MIC [3] [µg/mL] | MIC [4] [µg/mL] | MIC [5] [µg/mL] | Activity [6] | Activity [7] | MIC [8] [µg/mL] | MIC [9] [µg/mL] | MIC [10] [µg/mL] | Activity [11]
H-RRWVRRVRRVWRRVVRVVRRWVRR-OH | Toxic | Active |  |  |  |  |  |  |  |  | 
CC(C)C[C@H](NC(=O)CNC(=O)[C@H](Cc1cnc[nH]1)NC(=O)[C@H](Cc1cnc[nH]1)NC(=O)[C@H](CC(C)C)NC(=O)[C@H](CC(C)C)NC(=O)[C@H](C)N)C(=O)N[C@@H](CC(N)=O)C(=O)N[C@@H](CSSC[C@H](NC(=O)[C@H](CC(N)=O)NC(=O)[C@H](CC(C)C)NC(=O)CNC(=O)[C@H](Cc1cnc[nH]1)NC(=O)[C@H](Cc1cnc[nH]1)NC(=O)[C@H](CC(C)C)NC(=O)[C@H](CC(C)C)NC(=O)[C@H](C)NC(=O)[C@H](CC(N)=O)NC(=O)[C@H](CC(C)C)NC(=O)[C@@H](N)Cc1c[nH]c2ccccc12)C(=O)N[C@@H](C)C(=O)N[C@@H](CCCCN)C(=O)NCC(=O)N[C@H](C(=O)N[C@@H](CC(C)C)C(=O)N[C@@H](C)C(=O)O)C(C)C)C(=O)N[C@@H](C)C(=O)N[C@@H](CCCCN)C(=O)NCC(=O)N[C@H](C(=O)N[C@@H](CC(C)C)C(=O)N[C@@H](C)C(=O)O)C(C)C [HALOCIDIN] (I: H-WLNALLHHGLNCAKGVLA-OH / II: H-ALLHHGLNCAKGVLA-OH; disulfide I:12-II:9) |  |  | 16 (≈ 4.64 µM) | 32 | 64 (≈ 18.6 µM) | Active | Active | 64 (≈ 18.6 µM) | > 64 | > 64 | 
CC[C@H](C)[C@H](NC(=O)CN)C(=O)NCC(=O)N[C@@H](C)C(=O)N[C@H](C(=O)N[C@@H](CC(C)C)C(=O)N[C@@H](CCCCN)C(=O)N[C@H](C(=O)N[C@@H](CC(C)C)C(=O)N[C@H](C(=O)N[C@H](C(=O)NCC(=O)N[C@@H](CC(C)C)C(=O)N1CCC[C@H]1C(=O)N[C@@H](C)C(=O)N[C@@H](CC(C)C)C(=O)N[C@H](C(=O)N[C@@H](CO)C(=O)N[C@@H](Cc1c[nH]c2ccccc12)C(=O)N[C@H](C(=O)N[C@@H](CCCCN)C(=O)N[C@@H](CCCNC(=N)N)C(=O)N[C@@H](CCCCN)C(=O)N[C@@H](CCCNC(=N)N)C(=O)N[C@@H](CCC(N)=O)C(=O)N[C@@H](CCC(N)=O)C(N)=O)[C@@H](C)CC)[C@@H](C)CC)[C@@H](C)O)[C@@H](C)O)C(C)C)C(C)C [MELITTIN] | Toxic | Active |  |  |  |  |  |  |  |  | 
CC(C)C[C@H](NC(=O)CNC(=O)[C@H](Cc1cnc[nH]1)NC(=O)[C@H](Cc1cnc[nH]1)NC(=O)[C@H](CC(C)C)NC(=O)[C@H](CC(C)C)NC(=O)[C@H](C)NC(=O)[C@H](CC(N)=O)NC(=O)[C@H](CC(C)C)NC(=O)[C@H](Cc1c[nH]c2ccccc12)NC(=O)[C@@H](N)CCCCN)C(=O)N[C@@H](CC(N)=O)C(=O)N[C@@H](CSSC[C@H](NC(=O)[C@H](CC(N)=O)NC(=O)[C@H](CC(C)C)NC(=O)CNC(=O)[C@H](Cc1cnc[nH]1)NC(=O)[C@H](Cc1cnc[nH]1)NC(=O)[C@H](CC(C)C)NC(=O)[C@H](CC(C)C)NC(=O)[C@H](C)NC(=O)[C@H](CC(N)=O)NC(=O)[C@H](CC(C)C)NC(=O)[C@H](Cc1c[nH]c2ccccc12)NC(=O)[C@@H](N)CCCCN)C(=O)N[C@@H](C)C(=O)N[C@@H](CCCCN)C(=O)NCC(=O)N[C@H](C(=O)N[C@@H](CC(C)C)C(=O)N[C@@H](C)C(=O)O)C(C)C)C(=O)N[C@@H](C)C(=O)N[C@@H](CCCCN)C(=O)NCC(=O)N[C@H](C(=O)N[C@@H](CC(C)C)C(=O)N[C@@H](C)C(=O)O)C(C)C (I: H-KWLNALLHHGLNCAKGVLA-OH / II: H-KWLNALLHHGLNCAKGVLA-OH; disulfide I:13-II:13) |  |  | 4 (≈ 0.972 µM) | 8 | 4 (≈ 0.972 µM) |  | inactive | 4 (≈ 0.972 µM) | 4 | 8 | inactive
